# Where “and” joins values, the source holds several entries; their conditions need not be identical. Identical values can stand only once.
# Assays:
# Felis catus [1] = assay: (§1) Dose on arterial blood pressure (BP) in anesthetized cat; type: functional
# Method in brief: (§2)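 Adult cats (2.5-4.0 kg) anesthetized with ketamine 11 mg/kg im, then chloralose 80 mg/kg iv. Femoral artery cannulated for blood pressure, femoral vein for drug. Ventilated, paralyzed with gallamine 4 mg/kg iv, rectal temperature held at 37-38 °C. Cumulative iv doses given at 20-min intervals. Maximum decrease reported following a 1 mg/kg iv dose.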
# Mus musculus [2] = assay: Tested in vivo for the effective dose administered orally in mouse hypothermia assay; type: functional; conditions: po
# Method in brief: (§3)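 Charles River CF-1 mice (18-22 g, 4 per dose), housed individually 20 min before testing. Rectal temperature taken before dosing and 20 min after (sc 0.1 mL; oral 0.2 mL by gavage needle). A drop of ≥2 °F counted as positive. Doses started at 30 mg/kg and fell by half-log until 0/4 responded.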
# Rattus norvegicus [3] = assay: Effect on the synthesis rate of 5 HTP accumulation at the dose of 3.4 umol/kg in the rat ventral limbic brain region; type: functional, Limbic system
# Method in brief: (§4)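 Male Sprague-Dawley rats dosed sc with drug or vehicle at time zero. NSD 1015 (100 mg/kg ip) given 15 min later to block aromatic decarboxylase. Brain DOPA and 5-HTP measured by electrochemical detection with peak integration. Expressed as percent change from NSD 1015 plus saline controls. Control and test groups N = 6 each, compared by unpaired t test.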
# Felis catus [4] = species: Felis catus; assay: Dose at which the SND has been reduced to 50% of the pretreatment value; type: functional
# Method in brief: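 Adult cats (2.5-4.0 kg), ketamine 11 mg/kg im then chloralose 80 mg/kg iv, ventilated, gallamine-paralyzed, rectal temperature 37-38 °C. Sympathetic nerve discharge quantified by cumulative integration. Cumulative iv doses were given at 20-min intervals. Value is the dose reducing discharge to 50% of pretreatment.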
# Rattus norvegicus [5] = assay: Effect on the synthesis rate of dopamine (DOPA) accumulation at the dose of 3.4 umol/kg in the rat ventral limbic brain region; type: functional, Limbic system; method in brief: as §4
# Mus musculus [6] = assay: In vivo effective dose administered subcutaneously in mouse hypothermia assay.; type: functional; conditions: sc; method in brief: as §3
# Mus musculus [7] = assay: Tested in vivo for the maximum temperature decrease in mouse hypothermia assay.; type: functional
# Method in brief: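 CF-1 mice (18-22 g, 4 per dose), dosed sc or orally. Rectal temperature measured before dosing and 20 min after. The mean maximum temperature drop (°F) at 20 min after any dose is recorded as an efficacy index.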
# Felis catus [8] = species: Felis catus; assay: Maximum decrease observed; type: functional; design: unit not given here
# Felis catus [9] = assay: Maximum decrease on arterial blood pressure at 1 mg/kg; type: functional; method in brief: as §2
# Mus musculus [10] = assay: Behavioral time in mouse face to face assay at 3.2 umol/kg administered perorally; type: functional
# Method in brief: (§5)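 Male CF-1 mice (Charles River, 19-29 g), 8 pairs per dose, dosed sc, ip or orally in 0.25% methylcellulose or 0.1% citric acid; 30 min absorption housed with familiar partner. Pairs from different home cages placed in small litter-floored cage; face-to-face interaction duration scored visually for 3 min. Wilcoxon rank sum (two-tailed) vs daily control, p < 0.05.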
# Rattus norvegicus [11] = assay: Effect on the synthesis rate of 5 HTP accumulation at the dose of 3.2 umol/kg in the rat ventral limbic brain region; type: functional, Limbic system; method in brief: as §4
# Mus musculus [12] = assay: Behavioral time in mouse isolation-induced aggression assay at 32.5 umol/kg administered perorally; type: functional
# Method in brief: (§6)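 Male CF-1 mice. Residents were isolated singly for at least 1 month; group-housed intruders were kept 4-6/cage. Mice weighed 28-30 g at first test. Residents got drug ip or orally in 0.25% methylcellulose or 0.1% citric acid 30 min before an untreated intruder was introduced. Latency to fighting was recorded, capped at 600 s. Dosing was blind, 6/group (vehicle n = 12), Wilcoxon rank sum.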
# Mus musculus [13] = assay: Behavioral time in mouse isolation-induced aggression assay at 9.7 umol/kg administered perorally; type: functional; method in brief: as §6
# Rattus norvegicus [14] = assay: Effect on the synthesis rate of dopamine (DOPA) accumulation at the dose of 3.2 umol/kg in the rat ventral limbic brain region; type: functional, Limbic system; method in brief: as §4
# Mus musculus [15] = assay: Behavioral time in mouse face to face assay at 0 umol/kg administered perorally; type: functional; method in brief: as §5
# Mus musculus [16] = assay: Behavioral time in mouse face to face assay at 32.5 umol/kg administered perorally; type: functional; method in brief: as §5
# Mus musculus [17] = assay: Behavioral time in mouse face to face assay at 0.3 umol/kg administered perorally; type: functional; method in brief: as §5
# Mus musculus [18] = assay: Behavioral time in mouse isolation-induced aggression assay at 0 umol/kg administered perorally; type: functional; method in brief: as §6
# Mus musculus [19] = assay: Behavioral time in mouse face to face assay at 36 umol/kg administered subcutaneously; type: functional; method in brief: as §5
# Rattus norvegicus [20] = assay: Effect on the synthesis rate of dopamine (DOPA) accumulation at the dose of 3.6 umol/kg in the rat ventral limbic brain region; type: functional, Limbic system; method in brief: as §4
# Mus musculus [21] = assay: Behavioral time in mouse face to face assay at 3.6 umol/kg administered subcutaneously; type: functional; method in brief: as §5
# Rattus norvegicus [22] = assay: Effect on the synthesis rate of 5 HTP accumulation at the dose of 3.6 umol/kg in the rat ventral limbic brain region; type: functional, Limbic system; method in brief: as §4
# Mus musculus [23] = assay: Behavioral time in mouse face to face assay at 0.4 umol/kg administered subcutaneously; type: functional; method in brief: as §5
# Mus musculus [24] = assay: Behavioral time in mouse face to face assay at 0 umol/kg administered subcutaneously; type: functional; method in brief: as §5
# Mus musculus [25] = assay: Behavioral time in mouse face to face assay at 34 umol/kg administered subcutaneously; type: functional; method in brief: as §5
# Mus musculus [26] = assay: Behavioral time in mouse isolation-induced aggression assay at 3.4 umol/kg administered intraperitoneally; type: functional; method in brief: as §6
# Mus musculus [27] = assay: Behavioral time in mouse face to face assay at 3.4 umol/kg administered subcutaneously; type: functional; method in brief: as §5
# Mus musculus [28] = assay: Behavioral time in mouse isolation-induced aggression assay at 34 umol/kg administered intraperitoneally; type: functional; method in brief: as §6
# Mus musculus [29] = assay: Behavioral time in mouse isolation-induced aggression assay at 10 umol/kg administered intraperitoneally; type: functional; method in brief: as §6
# Mus musculus [30] = assay: Behavioral time in mouse face to face assay at 0.3 umol/kg administered subcutaneously; type: functional; method in brief: as §5
# Mus musculus [31] = assay: Behavioral time in mouse isolation-induced aggression assay 0 umol/kg administered intraperitoneally; type: functional
# Method in brief: (§7)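 Isolated male CF-1 resident mice, housed singly ≥1 month and weighing 28-30 g at testing, were dosed ip or orally in 0.25% methylcellulose or 0.1% citric acid. Dosing was blind, 6 per group (n=12 vehicle). After 30 min an untreated group-housed intruder was introduced. Latency to fighting was recorded, capped at 600 s. Residents rested ≥3 days before reuse. Wilcoxon rank sum.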
# Felis catus [32] = assay: as §1; type: functional; remark: listed apart in the source
# Mus musculus [33] = assay: Behavioral time in mouse face to face assay at 30 umol/kg administered subcutaneously; type: functional
# Method in brief: (§8)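 Male CF-1 mice (19-29 g), 8 pairs per dose, dosed sc, ip or orally in 0.25% methylcellulose or 0.1% citric acid. Pairs from the same home cage are held together for 30 min. Pairs from different cages are then placed in a small litter-floored cage, and face-to-face interaction is timed visually for 3 min. Comparison with the daily control by two-tailed Wilcoxon rank sum, p<0.05.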
# Mus musculus [34] = assay: Behavioral time in mouse face to face assay at 30 umol/kg administered subcutaneously (*P<0.05); type: functional; method in brief: as §8
# Rattus norvegicus [35] = assay: Effect on the synthesis rate of dopamine (DOPA) accumulation at the dose of 0.3 umol/kg in the rat ventral limbic brain region; type: functional, Limbic system
# Method in brief: (§9)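 Male Sprague-Dawley rats were given test drug or vehicle sc at time zero, then NSD 1015 (100 mg/kg ip) 15 min later. DOPA and 5-HTP were measured electrochemically by peak integration. Results are expressed as percent change from NSD 1015 plus saline controls. Groups of 6 vs control 6, unpaired t test.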
# Mus musculus [36] = assay: Behavioral time in mouse isolation-induced aggression assay 0.3 umol/kg administered intraperitoneally; type: functional; method in brief: as §7
# Rattus norvegicus [37] = assay: Effect on the synthesis rate of 5 HTP accumulation at the dose 0.3 umol/kg in the rat ventral limbic brain region; type: functional, Limbic system; method in brief: as §9
# Rattus norvegicus [38] = assay: Effect on the synthesis rate of 5 HTP accumulation at the dose of 3.0 umol/kg in the rat ventral limbic brain region (*P<0.05); type: functional, Limbic system; method in brief: as §9
# Mus musculus [39] = assay: Behavioral time in mouse isolation-induced aggression assay at 0 umol/kg administered intraperitoneally; type: functional; method in brief: as §7
# Mus musculus [40] = assay: Behavioral time in mouse isolation-induced aggression assay at 3.0 umol/kg administered intraperitoneally (*P<0.05); type: functional; method in brief: as §7
# Mus musculus [41] = assay: Behavioral time in mouse isolation-induced aggression assay at 0.9 umol/kg administered intraperitoneally; type: functional; method in brief: as §7
# Mus musculus [42] = assay: Behavioral time in mouse isolation-induced aggression behavioral assay at 30 umol/kg administered intraperitoneally (*P<0.05); type: functional; method in brief: as §7
# Mus musculus [43] = assay: Behavioral time in mouse face to face assay at dose of 0 umol/kg administered; type: functional; method in brief: as §8
# Rattus norvegicus [44] = assay: Effect on the synthesis rate of dopamine (DOPA) accumulation at the dose of 3.0 umol/kg in the rat ventral limbic brain region; type: functional, Limbic system; method in brief: as §9
# Mus musculus [45] = assay: Behavioral time in mouse isolation-induced aggression behavioral assay at 9.1 umol/kg administered intraperitoneally (*P<0.05); type: functional; method in brief: as §7
# Mus musculus [46] = assay: Behavioral time in mouse face to face assay at 3.0 umol/kg administered subcutaneously; type: functional; method in brief: as §8
Compound,BP (Felis catus [1]) [%],ED50 (Mus musculus [2]) [µmol/kg],ED50 (Felis catus [4]) [µmol/kg],ED50 (Mus musculus [6]) [µmol/kg],TMP.decrease (Mus musculus [7]),Max decrease (Felis catus [8]),Max decrease (Felis catus [9]),also measured
C=CC[C@H]1c2c(cccc2OC)CC[C@H]1NCCC,85,78,0.27,3.4,7.6 degrees F and 6 degrees F,10,57,Change (Rattus norvegicus [3]): -50%; Change (Rattus norvegicus [5]): 2.2%
C=CCN[C@@H]1CCc2cccc(OC)c2[C@H]1CC=C (relative stereo),59,79,1.19,5.9,11.5 degrees F and 6.6 degrees F,10,45,–
C=CCN(CCC)[C@@H]1CCc2cccc(OC)c2C1=C,59,–,0.91,> 97,3.6 degrees F,20,51,Time (Mus musculus [10]): 1.9 s; Change (Rattus norvegicus [11]): -52%; Time (Mus musculus [12]): 416 s; Time (Mus musculus [13]): 61 s; Change (Rattus norvegicus [14]): -36%; Time (Mus musculus [15]): 0.7 s; Time (Mus musculus [16]): 2.5 s; Time (Mus musculus [17]): 1.9 s; Time (Mus musculus [18]): 56 s
C=CCN[C@@H]1CCc2cccc(OC)c2[C@@H]1CO,82,> 106,0.09,1.4,–,5,48,–
C=CCN[C@@H]1CCc2cccc(O)c2[C@@H]1CC=C,–,> 107,–,1.1,–,–,–,Time (Mus musculus [19]): 2.6 s; Change (Rattus norvegicus [20]): 38%; Time (Mus musculus [21]): 0.5 s; Change (Rattus norvegicus [22]): -48%; Time (Mus musculus [23]): 0.8 s; Time (Mus musculus [24]): 0.8 s
C=CC[C@H]1c2c(cccc2OC)CC[C@H]1NCC1CC1,65,134,0.27,18,–,10,58,–
CCCN[C@@H]1CCc2cccc(OC)c2[C@@H]1CCC,–,> 101,–,14,6.5 degrees F,–,–,–
C=CCN[C@@H]1CCc2cccc(OC)c2[C@@H]1CC=C,70,44,0.54,7.9,9.8 degrees F and 6.6 degrees F,18,58,Time (Mus musculus [25]): 4.3 s; Time (Mus musculus [26]): 45 s; Change (Rattus norvegicus [3]): -60%; Time (Mus musculus [27]): 1.4 s; Change (Rattus norvegicus [5]): -21%; Time (Mus musculus [28]): 290 s; Time (Mus musculus [29]): 130 s; Time (Mus musculus [30]): 0.9 s; Time (Mus musculus [24]): 1.1 s
CCCN(CCC)C1CCc2cccc(O)c2C1 (configuration not stated) [8-OH-DPAT],–,9.7,0.03,1,7.2 degrees F and 7.5 degrees F,2,57,Time (Mus musculus [31]): 6 s; BP (ED50) (Felis catus [32]): 66%; Time (Mus musculus [33]): 5 s; Time (Mus musculus [34]): 4.4 s; Change (Rattus norvegicus [35]): 16%; Time (Mus musculus [36]): 11 s; Change (Rattus norvegicus [37]): -37%; Change (Rattus norvegicus [38]): -48%; Time (Mus musculus [39]): 177 s; Time (Mus musculus [40]): 310 s; Time (Mus musculus [41]): 20 s; Time (Mus musculus [42]): 351 s; Time (Mus musculus [43]): 1.1 s; Change (Rattus norvegicus [44]): 3.2%; Time (Mus musculus [45]): 437 s; Time (Mus musculus [46]): 1.6 s

# Reference: ChEMBL document CHEMBL1126613, “Centrally acting serotonergic agents. Synthesis and structure-activity relationships of C-1- or C-3-substituted derivatives of 8-hydroxy-2-(di-n-propylamino)tetralin” (J Med Chem, 1993)
